# Source: ChEMBL document CHEMBL2150901, “Synthesis and biological activity of tricyclic cycloalkylimidazo-, pyrimido- and diazepinopurinediones” (Eur J Med Chem, 2011)
# Activity calls are given as the source filed them. No cut-off for these calls is given here.
# What was measured:
# [1] = test system: Rattus norvegicus; assay: Anticonvulsant activity in po dosed Sprague-Dawley albino rat assessed as protection against subcutaneous pentylenetetrazole-induced seizures; format: functional
# [2] = test system: Rattus norvegicus; assay: Anticonvulsant activity in po dosed Sprague-Dawley albino rat assessed as protection against maximal electroshock-induced seizures; format: functional
# [3] = target: T1, Adenosine receptor A3 (Homo sapiens, UniProt P0DMS8); assay: Displacement of [3H]PSB-11 from human recombinant adenosine A3 receptor expressed in CHO cells; format: cell-based
# T1 sequence (P0DMS8 whole entry): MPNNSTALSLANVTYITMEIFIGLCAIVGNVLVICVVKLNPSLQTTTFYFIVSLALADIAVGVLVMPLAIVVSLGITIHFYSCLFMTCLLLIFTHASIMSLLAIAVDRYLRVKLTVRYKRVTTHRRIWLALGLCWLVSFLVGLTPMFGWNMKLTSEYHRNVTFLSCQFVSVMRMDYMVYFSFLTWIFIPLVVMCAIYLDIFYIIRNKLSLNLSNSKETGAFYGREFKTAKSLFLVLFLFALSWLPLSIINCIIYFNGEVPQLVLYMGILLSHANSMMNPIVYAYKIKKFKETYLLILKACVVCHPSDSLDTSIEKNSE
# [4] = test system: Mus musculus; assay: Neurotoxicity in F1 albino mouse assessed as minimal motor impairment at 300 mg/kg, ip after 1 hr by rotorod test; format: toxicity, organism-based; set-up: dose 300 mg/kg, route intraperitoneal; conditions: in vivo
# Summary of the method: (§1)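 Male albino F-1 mice (18–25 g), groups of 1–5 (rotorod 2–8). Compound given ip as a suspension in 0.5% methylcellulose at 30, 100 and 300 mg/kg. Seizures by maximal electroshock or subcutaneous pentylenetetrazole; neurotoxicity by rotorod. Read at 0.5 and 4 h, with some at 0.25, 1 and 2 h. Value is the minimum active dose, with protected (or toxic)/tested animals.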
# [5] = test system: Mus musculus; assay: Anticonvulsant activity in F1 albino mouse assessed as protection against maximal electroshock-induced seizures at 300 mg/kg, ip after 0.25 hrs; format: functional, organism-based; set-up: dose 300 mg/kg; summary of the method: as §1
# [6] = test system: Mus musculus; assay: Anticonvulsant activity in F1 albino mouse assessed as protection against subcutaneous pentylenetetrazole-induced seizures at 300 mg/kg, ip after 1 hr; format: functional, organism-based; set-up: dose 300 mg/kg; summary of the method: as §1
# [7] = target: T2, Adenosine receptor A3 (Homo sapiens) (UniProt P0DMS8); assay: Displacement of [3H]PSB-11 from human recombinant adenosine A3 receptor expressed in CHO cells at 10 uM; format: cell-based
# T2 sequence (whole entry): T1 sequence (P0DMS8 whole entry)
# Summary of the method: (§2)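 CHO cell membranes expressing the human receptor. Radioligands: A1 [3H]CCPA; A2B [3H]ZM241385 or [3H]PSB-603; A3 [3H]PSB-11. […] Potent compounds run at 6–7 concentrations spanning 3 orders of magnitude; Ki ± SEM.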
# [8] = target: T3, Adenosine receptor A2a (Homo sapiens, UniProt P29274); assay: Displacement of [3H]MSX-2 from human recombinant adenosine A2A receptor expressed in CHO cells; format: cell-based
# T3 sequence (P29274 whole entry): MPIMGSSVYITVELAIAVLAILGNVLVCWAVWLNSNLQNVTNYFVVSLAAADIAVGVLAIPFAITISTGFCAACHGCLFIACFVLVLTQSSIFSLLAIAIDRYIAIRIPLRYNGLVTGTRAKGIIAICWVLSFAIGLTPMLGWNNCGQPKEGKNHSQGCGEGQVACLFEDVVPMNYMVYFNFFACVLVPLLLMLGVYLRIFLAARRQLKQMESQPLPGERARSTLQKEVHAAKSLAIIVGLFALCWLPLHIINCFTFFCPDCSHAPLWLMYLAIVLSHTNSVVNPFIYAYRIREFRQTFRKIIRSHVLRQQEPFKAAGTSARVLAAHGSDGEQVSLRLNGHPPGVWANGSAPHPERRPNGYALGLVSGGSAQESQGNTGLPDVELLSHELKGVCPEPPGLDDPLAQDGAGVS
# [9] = target: T4, Adenosine receptor A1 (Homo sapiens, UniProt P30542); assay: Displacement of [3H]CCPA from human recombinant adenosine A1 receptor expressed in CHO cells; format: cell-based
# T4 sequence (P30542 whole entry): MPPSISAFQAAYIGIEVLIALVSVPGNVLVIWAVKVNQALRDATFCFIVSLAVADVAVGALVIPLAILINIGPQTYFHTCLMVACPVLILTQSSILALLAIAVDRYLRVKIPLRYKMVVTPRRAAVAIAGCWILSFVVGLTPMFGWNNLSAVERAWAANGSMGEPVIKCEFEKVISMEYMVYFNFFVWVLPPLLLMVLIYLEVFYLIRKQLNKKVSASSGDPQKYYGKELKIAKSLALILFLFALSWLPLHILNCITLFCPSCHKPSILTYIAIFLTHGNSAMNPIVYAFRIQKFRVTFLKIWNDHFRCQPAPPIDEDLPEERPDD
# [10] = test system: CHO; assay: Selectivity ratio of Ki for human recombinant adenosine A2A receptor expressed in CHO cells to Ki for adenosine A2A receptor in rat brain striatal membrane; format: cell-based
# Summary of the method: (§3)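 Ki ratios from radioligand competition binding. Rat A1 used brain cortical membranes and rat A2A used brain striatal membranes. Human A1 and A2A used membranes of CHO cells expressing the receptors. A1 radioligand [³H]CCPA; A2A radioligand [³H]MSX-2. Potent compounds were tested at 6–7 concentrations spanning 3 orders of magnitude.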
# [11] = test system: Mus musculus; assay: Neurotoxicity in F1 albino mouse assessed as minimal motor impairment at 100 mg/kg, ip after 0.5 hrs by rotorod test; format: toxicity, organism-based; set-up: dose 100 mg/kg, route intraperitoneal; conditions: in vivo; summary of the method: as §1
# [12] = target: T5, Adenosine receptor A1 (Homo sapiens) (UniProt P30542); assay: Displacement of [3H]CCPA from human recombinant adenosine A1 receptor expressed in CHO cells at 10 uM; format: cell-based; summary of the method: as §2
# T5 sequence (whole entry): T4 sequence (P30542 whole entry)
# [13] = target: T6, Adenosine receptor A2b (Homo sapiens, UniProt P29275); assay: Displacement of [3H]ZM241385 from human adenosine A2B receptor expressed in CHO cells; format: cell-based
# T6 sequence (P29275 whole entry): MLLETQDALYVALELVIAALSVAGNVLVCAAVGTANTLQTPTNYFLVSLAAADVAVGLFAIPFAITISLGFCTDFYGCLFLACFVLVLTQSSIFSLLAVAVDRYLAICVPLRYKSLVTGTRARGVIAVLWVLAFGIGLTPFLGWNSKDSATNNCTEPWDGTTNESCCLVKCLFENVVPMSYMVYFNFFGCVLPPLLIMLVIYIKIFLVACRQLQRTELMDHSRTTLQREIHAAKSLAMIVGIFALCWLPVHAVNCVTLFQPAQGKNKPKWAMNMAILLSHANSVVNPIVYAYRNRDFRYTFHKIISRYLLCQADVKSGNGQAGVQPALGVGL
# [14] = test system: Mus musculus; assay: Anticonvulsant activity in F1 albino mouse assessed as protection against subcutaneous pentylenetetrazole-induced seizures at 300 mg/kg, ip after 0.5 hrs; format: functional, organism-based; set-up: dose 300 mg/kg; summary of the method: as §1
# [15] = test system: Mus musculus; assay: Anticonvulsant activity in F1 albino mouse assessed as protection against maximal electroshock-induced seizures at 300 mg/kg, ip after 4 hrs; format: functional, organism-based; set-up: dose 300 mg/kg; summary of the method: as §1
# [16] = test system: Mus musculus; assay: Neurotoxicity in F1 albino mouse assessed as minimal motor impairment at 300 mg/kg, ip after 4 hrs by rotorod test; format: toxicity, organism-based; set-up: dose 300 mg/kg, route intraperitoneal; conditions: in vivo; summary of the method: as §1
# [17] = test system: Mus musculus; assay: Anticonvulsant activity in F1 albino mouse assessed as protection against subcutaneous pentylenetetrazole-induced seizures at 300 mg/kg, ip after 4 hrs; format: functional, organism-based; set-up: dose 300 mg/kg; summary of the method: as §1
# [18] = test system: Mus musculus; assay: Anticonvulsant activity in F1 albino mouse assessed as protection against maximal electroshock-induced seizures at 300 mg/kg, ip after 1 hr; format: functional, organism-based; set-up: dose 300 mg/kg; summary of the method: as §1
# [19] = target: T3, Adenosine receptor A2a; conditions: CHO, 10 uM
# [20] = test system: Mus musculus; assay: Neurotoxicity in F1 albino mouse assessed as minimal motor impairment at 300 mg/kg, ip after 0.25 hrs by rotorod test; format: toxicity, organism-based; set-up: dose 300 mg/kg, route intraperitoneal; conditions: in vivo; summary of the method: as §1
# [21] = target: T7, Adenosine receptor A2b (Homo sapiens) (UniProt P29275); assay: Displacement of [3H]ZM241385 from human adenosine A2B receptor expressed in CHO cells at 10 uM; format: cell-based; summary of the method: as §2
# T7 sequence (whole entry): T6 sequence (P29275 whole entry)
# [22] = target: Adenosine receptor A2a (Rattus norvegicus, UniProt P30543); assay: Displacement of [3H]MSX-2 from adenosine A2A receptor in rat brain striatal membrane; format: cell membranes
# Chain of Adenosine receptor A2a (Rattus norvegicus, UniProt P30543) (P30543 whole entry): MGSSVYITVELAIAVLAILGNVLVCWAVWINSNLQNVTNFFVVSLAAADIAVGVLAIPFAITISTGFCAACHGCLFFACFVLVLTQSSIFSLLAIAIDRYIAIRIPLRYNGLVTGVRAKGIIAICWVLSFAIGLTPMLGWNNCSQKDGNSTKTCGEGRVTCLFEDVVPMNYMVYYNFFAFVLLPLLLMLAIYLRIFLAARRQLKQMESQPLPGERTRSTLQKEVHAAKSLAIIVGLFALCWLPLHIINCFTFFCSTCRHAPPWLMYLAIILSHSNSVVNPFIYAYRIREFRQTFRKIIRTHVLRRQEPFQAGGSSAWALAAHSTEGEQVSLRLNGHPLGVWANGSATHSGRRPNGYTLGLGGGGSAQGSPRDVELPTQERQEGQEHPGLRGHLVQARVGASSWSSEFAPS
# [23] = target: T8, Adenosine receptor A1 (Rattus norvegicus, UniProt P25099); assay: Displacement of [3H]CCPA from adenosine A1 receptor in rat brain cortical membrane; format: cell membranes
# T8 sequence (P25099 whole entry): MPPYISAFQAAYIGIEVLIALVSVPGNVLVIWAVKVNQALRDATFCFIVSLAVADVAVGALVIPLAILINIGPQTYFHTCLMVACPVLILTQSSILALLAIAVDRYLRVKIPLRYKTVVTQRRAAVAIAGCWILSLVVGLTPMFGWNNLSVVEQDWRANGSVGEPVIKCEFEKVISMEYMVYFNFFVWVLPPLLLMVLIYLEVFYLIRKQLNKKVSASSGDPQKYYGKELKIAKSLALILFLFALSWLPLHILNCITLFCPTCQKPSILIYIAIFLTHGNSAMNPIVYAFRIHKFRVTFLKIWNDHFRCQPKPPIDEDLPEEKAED
# [24] = species on record: Rattus norvegicus; assay: Selectivity ratio of Ki for adenosine A1 receptor in rat brain cortical membrane to Ki for adenosine A2A receptor in rat brain striatal membrane; format: cell membranes; summary of the method: as §3
# [25] = test system: Mus musculus; assay: Anticonvulsant activity in F1 albino mouse assessed as protection against maximal electroshock-induced seizures at 300 mg/kg, ip after 0.5 hrs; format: functional, organism-based; set-up: dose 300 mg/kg; summary of the method: as §1
# [26] = test system: Mus musculus; assay: Anticonvulsant activity in F1 albino mouse assessed as protection against subcutaneous pentylenetetrazole-induced seizures at 300 mg/kg, ip after 0.25 hrs; format: functional, organism-based; set-up: dose 300 mg/kg; summary of the method: as §1
smiles,measurement,setting,value
CCCC(CCC)C(=O)O [VALPROIC ACID],ED50,[1],209 mg/kg
same,ED50,[2],287 mg/kg
CC(=O)OC1CCC(N2CCCCn3c2nc2c3c(=O)n(C)c(=O)n2C)CC1 (mixture of isomers),Ki,[3],> 10 µM
same,Activity,[4],Non-toxic
same,Activity,[5],inactive
same,Activity,[6],inactive
same,inhibition,[7],28%
same,Ki,[8],> 10 µM
same,Ki,[9],> 10 µM
same,Ratio Ki,[10],5
same,Activity,[11],Non-toxic
same,inhibition,[12],16%
same,Ki,[13],> 10 µM
same,Activity,[14],Active
same,Activity,[15],inactive
same,Activity,[16],Non-toxic
same,Activity,[17],inactive
same,Activity,[18],inactive
same,inhibition,[19],8%
same,Activity,[20],Non-toxic
same,inhibition,[21],29%
same,Ki,[22],1740 nM
same,Ki,[23],4.87 µM
same,Ratio Ki,[24],3
same,Activity,[25],inactive
same,Activity,[26],inactive
